We go through one compound from ChEMBL document CHEMBL4138312 (J Med Chem, 2018).

Data set [1] has as its target T1, Tyrosine-protein kinase JAK1 (Homo sapiens, UniProt P23458). The data set can be described thus: Inhibition of cytoplasmic recombinant human GST-tagged JAK1 (886 to 1154 residues) expressed in insect cells using FITC-C6-KKHTDDGYMPMSPGVA-NH as substrate after 10 mins by caliper assay. The method, boiled down:
(§1)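 Biochemical kinase inhibition IC50 measured at 5 mM ATP. Values are the geometric mean of at least two independent experiments.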

Data set [2] deals with Tyrosine-protein kinase JAK2 (Homo sapiens, UniProt O60674). In words: Inhibition of recombinant human JAK2 (831 to 1132 residues) expressed in insect cells using 5FAM-GEEPLYWSFPAKKK-NH2 as substrate after 10 mins by caliper assay. A digest of the protocol: as §1
Data set [3] deals with T1, Tyrosine-protein kinase JAK1. The data set can be described thus: Inhibition of JAK1 in human NCI-H1975 cells assessed as reduction in STAT3 phosphorylation after 1 hr by ELISA. In kind it is cell-based. The method, boiled down:
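Cellular mode-of-action assay in NCI-H1975 cells, read as inhibition of STAT3 phosphorylation. EC50 was derived.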
In general terms: ELISA stands for enzyme-linked immunosorbent assay.

The subject of another data set is A549. The data set can be described thus: Antiproliferative activity against human A549 cells after 48 hrs by Alamar Blue based assay. To be noted: A549, 48 h. In kind it is functional. The method, boiled down:
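Antiproliferation assay in A549 cells, reported as GI50.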
(In general: The colour change of resazurin is a common sign of viable cells or microbes.)

The target in another data set is JAK2 (Homo sapiens, UniProt O60674). In words: Inhibition of catalytic recombinant human GST-tagged JAK2 expressed in baculovirus at 1 uM. The method, boiled down:
(§2)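 Kinase panel of 386 kinases, each screened at a single concentration of 1 μM.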

Data set [4] deals with T2, Serine/threonine-protein kinase D1 (Homo sapiens) (UniProt Q15139).
T2 sequence (whole entry): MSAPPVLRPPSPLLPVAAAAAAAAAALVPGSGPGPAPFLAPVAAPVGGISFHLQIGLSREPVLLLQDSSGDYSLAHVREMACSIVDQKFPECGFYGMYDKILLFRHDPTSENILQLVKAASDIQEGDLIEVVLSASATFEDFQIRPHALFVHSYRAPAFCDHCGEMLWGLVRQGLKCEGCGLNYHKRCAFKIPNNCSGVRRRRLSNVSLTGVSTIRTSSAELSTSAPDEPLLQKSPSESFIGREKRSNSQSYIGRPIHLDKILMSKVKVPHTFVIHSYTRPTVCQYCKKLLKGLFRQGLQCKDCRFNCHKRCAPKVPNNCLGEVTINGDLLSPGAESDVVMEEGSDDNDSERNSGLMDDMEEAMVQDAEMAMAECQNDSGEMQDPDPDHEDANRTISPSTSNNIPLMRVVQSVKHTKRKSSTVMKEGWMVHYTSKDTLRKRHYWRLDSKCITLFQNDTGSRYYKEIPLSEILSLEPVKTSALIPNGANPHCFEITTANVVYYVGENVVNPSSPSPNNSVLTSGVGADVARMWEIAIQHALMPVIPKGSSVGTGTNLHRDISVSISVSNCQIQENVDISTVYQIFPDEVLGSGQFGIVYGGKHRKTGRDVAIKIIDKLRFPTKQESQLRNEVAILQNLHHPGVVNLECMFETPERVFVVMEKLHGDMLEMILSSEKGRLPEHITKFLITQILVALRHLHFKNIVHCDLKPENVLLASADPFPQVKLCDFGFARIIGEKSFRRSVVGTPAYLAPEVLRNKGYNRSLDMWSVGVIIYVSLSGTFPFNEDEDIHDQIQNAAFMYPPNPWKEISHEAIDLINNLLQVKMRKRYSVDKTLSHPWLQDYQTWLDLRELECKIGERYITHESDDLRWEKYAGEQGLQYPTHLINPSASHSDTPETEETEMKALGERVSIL
In words: Inhibition of recombinant human full length GST-tagged PRKD1 expressed in baculovirus at 1 uM. A digest of the protocol: as §2

The target of data set [5] is Leucine-rich repeat serine/threonine-protein kinase 2 (Homo sapiens) (UniProt Q5S007). The data set can be described thus: Inhibition of recombinant human full length GST-tagged catalytic LRRK2 expressed in baculovirus at 1 uM. A digest of the protocol: as §2
Data set [6] is described as follows: Clearance in CD1 mouse at 3 mg/kg, iv by LC/MS/MS analysis. The class given is ADME, organism-based. To be noted: in vivo. The method, boiled down: (§3)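 Mouse pharmacokinetics after a single iv dose of 3 mg/kg in 10% HPbCD + 5% dextrose in WFI at pH 4. Plasma clearance, half-life and steady-state volume of distribution were derived.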
Data set [7] can be described thus: Half life in CD1 mouse at 3 mg/kg, iv by LC/MS/MS analysis. The class given is ADME, organism-based. To be noted: in vivo. A digest of the protocol: as §3
A short description of data set [8]: Volume of distribution at steady state in CD1 mouse at 3 mg/kg, iv by LC/MS/MS analysis. The class given is ADME, organism-based. To be noted: in vivo, read-out: Vdss. The method, boiled down: as §3
Data set [9] can be described thus: Half life in CD1 mouse at 10 mg/kg, po administered via gavage by LC/MS/MS analysis. The class given is ADME, organism-based. Conditions: in vivo. A digest of the protocol: (§4)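 Mouse pharmacokinetics after oral dosing at 10 or 50 mg/kg. The 10 mg/kg dose was given in 10% HPbCD + 5% dextrose in WFI at pH 4. The 50 mg/kg dose was given in 5% SBECD in WFI at pH 2. Plasma exposure (AUC), half-life and oral bioavailability were derived.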

Data set [10] in a line: AUC in CD1 mouse at 10 mg/kg, po by LC/MS/MS analysis. To be noted: in vivo. In kind it is ADME, organism-based. A digest of the protocol:
as §4

Data set [11] can be described thus: Oral bioavailability in CD1 mouse at 10 mg/kg administered via gavage by LC/MS/MS analysis. In kind it is ADME, organism-based. Conditions: in vivo. A digest of the protocol: as §4
Data set [12] is described as follows: Half life in CD1 mouse at 50 mg/kg, po administered via gavage by LC/MS/MS analysis. The class given is ADME, organism-based. To be noted: in vivo. A digest of the protocol: as §4
Another data set deals with Mus musculus. In words: In vivo inhibition of JAK1 in tumors of human NCI-H1975 cells xenografted in NCr nude mouse assessed as decrease in STAT3 phosphorylation at 50 mg/kg, po after 2 hrs by ELISA. The class given is functional, organism-based. The method, boiled down:
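NCI-H1975 xenograft-bearing mice received single oral gavage doses of 1, 3, 10, 30, 50 or 100 mg/kg. Animals were sacrificed at 2 h, with an extra 6 h group at 50 mg/kg. Tumour pSTAT3 was measured as % inhibition, and plasma drug concentration was measured in parallel. Significance was tested by Student's t-test versus vehicle control.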

The nature of data set [13]: Protein binding in CD1 mouse plasma assessed as unbound fraction. The class given is ADME, cell-free.

T1 sequence (P23458 whole entry, the tested form may be a part): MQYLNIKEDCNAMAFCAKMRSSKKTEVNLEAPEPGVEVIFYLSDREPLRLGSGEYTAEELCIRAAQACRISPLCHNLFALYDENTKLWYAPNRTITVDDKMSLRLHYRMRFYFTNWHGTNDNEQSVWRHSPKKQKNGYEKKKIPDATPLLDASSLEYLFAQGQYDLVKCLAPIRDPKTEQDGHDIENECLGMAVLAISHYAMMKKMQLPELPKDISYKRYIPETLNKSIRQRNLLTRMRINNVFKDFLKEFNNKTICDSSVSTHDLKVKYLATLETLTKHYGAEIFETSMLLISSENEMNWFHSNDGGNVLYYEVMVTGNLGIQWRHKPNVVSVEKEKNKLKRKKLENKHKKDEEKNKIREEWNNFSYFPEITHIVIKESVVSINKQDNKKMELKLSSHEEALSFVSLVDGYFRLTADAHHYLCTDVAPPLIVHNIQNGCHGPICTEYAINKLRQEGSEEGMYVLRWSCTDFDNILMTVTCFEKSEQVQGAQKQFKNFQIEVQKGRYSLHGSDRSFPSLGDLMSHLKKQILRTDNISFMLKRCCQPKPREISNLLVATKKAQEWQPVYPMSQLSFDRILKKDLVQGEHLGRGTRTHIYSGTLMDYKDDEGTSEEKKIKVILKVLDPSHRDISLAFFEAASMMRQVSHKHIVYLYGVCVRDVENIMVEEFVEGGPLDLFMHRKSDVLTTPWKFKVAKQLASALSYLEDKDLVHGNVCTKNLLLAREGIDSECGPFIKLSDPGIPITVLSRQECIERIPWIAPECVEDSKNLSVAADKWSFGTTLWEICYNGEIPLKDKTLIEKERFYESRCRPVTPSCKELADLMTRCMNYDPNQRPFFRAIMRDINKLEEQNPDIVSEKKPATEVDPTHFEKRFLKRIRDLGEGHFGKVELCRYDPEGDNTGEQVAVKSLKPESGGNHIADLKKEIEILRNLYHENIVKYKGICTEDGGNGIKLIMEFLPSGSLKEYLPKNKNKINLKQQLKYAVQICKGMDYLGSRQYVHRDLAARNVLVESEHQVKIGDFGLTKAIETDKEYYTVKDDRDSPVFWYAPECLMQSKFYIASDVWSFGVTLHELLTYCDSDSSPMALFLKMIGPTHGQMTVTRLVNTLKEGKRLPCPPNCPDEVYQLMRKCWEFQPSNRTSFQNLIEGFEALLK
Chain of Leucine-rich repeat serine/threonine-protein kinase 2 (Homo sapiens) (Q5S007 whole entry): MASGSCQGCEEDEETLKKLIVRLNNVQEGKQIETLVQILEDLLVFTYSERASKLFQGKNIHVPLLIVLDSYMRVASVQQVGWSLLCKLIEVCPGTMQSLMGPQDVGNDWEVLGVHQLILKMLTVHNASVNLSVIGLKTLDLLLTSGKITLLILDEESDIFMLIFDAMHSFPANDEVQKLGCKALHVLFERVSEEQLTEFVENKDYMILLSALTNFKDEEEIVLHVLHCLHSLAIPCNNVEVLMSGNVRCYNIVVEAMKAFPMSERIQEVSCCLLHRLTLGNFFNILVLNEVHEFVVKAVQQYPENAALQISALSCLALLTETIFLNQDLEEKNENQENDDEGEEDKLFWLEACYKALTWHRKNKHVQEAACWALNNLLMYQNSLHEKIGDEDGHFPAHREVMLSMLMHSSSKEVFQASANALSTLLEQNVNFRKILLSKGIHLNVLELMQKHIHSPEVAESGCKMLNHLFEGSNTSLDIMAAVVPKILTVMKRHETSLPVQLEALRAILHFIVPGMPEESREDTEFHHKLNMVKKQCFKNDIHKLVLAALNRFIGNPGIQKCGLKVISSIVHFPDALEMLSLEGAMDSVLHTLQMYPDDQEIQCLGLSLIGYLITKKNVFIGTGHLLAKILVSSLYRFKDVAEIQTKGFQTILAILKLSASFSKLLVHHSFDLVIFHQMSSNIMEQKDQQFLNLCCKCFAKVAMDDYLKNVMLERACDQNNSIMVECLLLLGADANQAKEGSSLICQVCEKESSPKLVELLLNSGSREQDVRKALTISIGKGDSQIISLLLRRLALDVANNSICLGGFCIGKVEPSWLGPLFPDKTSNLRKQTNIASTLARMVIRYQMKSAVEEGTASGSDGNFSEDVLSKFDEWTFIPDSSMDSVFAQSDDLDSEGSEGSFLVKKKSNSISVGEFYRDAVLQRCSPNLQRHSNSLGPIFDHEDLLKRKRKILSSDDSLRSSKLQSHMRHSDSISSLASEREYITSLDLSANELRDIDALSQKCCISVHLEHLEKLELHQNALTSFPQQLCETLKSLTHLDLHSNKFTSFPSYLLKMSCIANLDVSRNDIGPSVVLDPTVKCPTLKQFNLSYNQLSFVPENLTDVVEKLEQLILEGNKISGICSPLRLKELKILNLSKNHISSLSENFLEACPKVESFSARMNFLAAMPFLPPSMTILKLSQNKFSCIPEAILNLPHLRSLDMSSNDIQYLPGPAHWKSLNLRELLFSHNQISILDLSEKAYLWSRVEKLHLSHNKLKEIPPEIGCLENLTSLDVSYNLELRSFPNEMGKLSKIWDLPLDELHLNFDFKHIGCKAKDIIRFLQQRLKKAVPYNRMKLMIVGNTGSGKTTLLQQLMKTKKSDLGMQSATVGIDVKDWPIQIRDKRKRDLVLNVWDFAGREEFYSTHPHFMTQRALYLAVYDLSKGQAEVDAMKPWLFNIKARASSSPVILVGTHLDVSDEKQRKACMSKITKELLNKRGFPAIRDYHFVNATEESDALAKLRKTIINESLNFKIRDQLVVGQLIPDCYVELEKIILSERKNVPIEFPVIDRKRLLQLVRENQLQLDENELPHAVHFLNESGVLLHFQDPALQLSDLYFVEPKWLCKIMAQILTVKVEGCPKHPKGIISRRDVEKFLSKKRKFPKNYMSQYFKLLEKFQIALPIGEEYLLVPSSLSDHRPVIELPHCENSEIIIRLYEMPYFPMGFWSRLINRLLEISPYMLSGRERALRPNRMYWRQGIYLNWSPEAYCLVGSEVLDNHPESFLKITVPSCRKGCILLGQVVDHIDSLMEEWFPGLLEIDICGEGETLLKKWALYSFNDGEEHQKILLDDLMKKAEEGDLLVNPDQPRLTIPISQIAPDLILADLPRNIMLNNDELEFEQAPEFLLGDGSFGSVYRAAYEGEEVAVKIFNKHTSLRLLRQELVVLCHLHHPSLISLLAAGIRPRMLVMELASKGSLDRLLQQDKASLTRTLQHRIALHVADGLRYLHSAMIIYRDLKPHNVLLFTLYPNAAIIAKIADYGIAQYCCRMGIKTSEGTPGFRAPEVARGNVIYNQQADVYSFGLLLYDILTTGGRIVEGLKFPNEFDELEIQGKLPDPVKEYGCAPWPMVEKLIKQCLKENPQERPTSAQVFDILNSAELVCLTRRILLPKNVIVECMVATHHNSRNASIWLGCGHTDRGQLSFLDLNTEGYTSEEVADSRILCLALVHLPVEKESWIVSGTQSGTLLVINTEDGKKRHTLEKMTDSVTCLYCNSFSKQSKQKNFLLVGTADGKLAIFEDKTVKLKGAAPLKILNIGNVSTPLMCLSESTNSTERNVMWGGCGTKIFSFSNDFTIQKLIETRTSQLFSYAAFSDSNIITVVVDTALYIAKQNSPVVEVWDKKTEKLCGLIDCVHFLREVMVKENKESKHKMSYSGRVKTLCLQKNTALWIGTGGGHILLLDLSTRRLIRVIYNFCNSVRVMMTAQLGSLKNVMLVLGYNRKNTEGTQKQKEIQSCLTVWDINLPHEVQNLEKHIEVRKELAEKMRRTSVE
Chain of Tyrosine-protein kinase JAK2 (O60674 whole entry, the tested form may be a part): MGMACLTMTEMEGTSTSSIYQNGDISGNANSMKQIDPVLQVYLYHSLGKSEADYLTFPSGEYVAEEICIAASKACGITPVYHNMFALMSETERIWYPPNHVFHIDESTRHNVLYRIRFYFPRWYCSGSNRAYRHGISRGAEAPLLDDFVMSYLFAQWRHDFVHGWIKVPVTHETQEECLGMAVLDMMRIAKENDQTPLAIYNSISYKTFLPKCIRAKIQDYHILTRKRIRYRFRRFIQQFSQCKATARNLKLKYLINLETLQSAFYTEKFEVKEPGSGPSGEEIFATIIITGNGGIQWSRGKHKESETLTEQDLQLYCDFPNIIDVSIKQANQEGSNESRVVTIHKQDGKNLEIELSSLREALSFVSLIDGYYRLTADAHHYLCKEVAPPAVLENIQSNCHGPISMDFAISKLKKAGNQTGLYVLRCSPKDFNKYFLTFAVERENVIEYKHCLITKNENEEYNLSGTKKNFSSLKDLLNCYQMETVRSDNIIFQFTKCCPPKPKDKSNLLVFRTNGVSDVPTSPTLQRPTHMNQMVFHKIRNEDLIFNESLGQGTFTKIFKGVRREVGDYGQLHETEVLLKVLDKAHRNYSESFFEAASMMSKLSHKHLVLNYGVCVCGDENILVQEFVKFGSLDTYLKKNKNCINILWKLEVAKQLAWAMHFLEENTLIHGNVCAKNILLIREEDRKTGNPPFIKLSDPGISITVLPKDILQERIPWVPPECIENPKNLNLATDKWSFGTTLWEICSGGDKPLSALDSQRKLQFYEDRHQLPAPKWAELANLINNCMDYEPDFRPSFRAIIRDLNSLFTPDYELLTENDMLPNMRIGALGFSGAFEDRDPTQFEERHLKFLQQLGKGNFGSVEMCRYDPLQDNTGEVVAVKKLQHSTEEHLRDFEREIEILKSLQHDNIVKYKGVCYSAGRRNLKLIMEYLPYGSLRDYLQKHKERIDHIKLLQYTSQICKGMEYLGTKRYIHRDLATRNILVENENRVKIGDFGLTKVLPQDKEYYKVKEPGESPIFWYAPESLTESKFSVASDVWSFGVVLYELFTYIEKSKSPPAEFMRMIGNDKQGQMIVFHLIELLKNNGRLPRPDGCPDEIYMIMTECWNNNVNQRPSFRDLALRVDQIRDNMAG
Chain of JAK2 (O60674 whole entry): as the sequence (O60674 whole entry, the tested form may be a part) above

Regarding `CC[C@@H](C)Nc1nc(Nc2cc(N3C[C@@H]4C[C@H]3CN4C)cnc2F)ncc1C`, the IC50 (in general, the point on the concentration scale where inhibition reaches its midpoint) was 34 nM in data set [1] and over 30000 nM in data set [2]. In addition, the half-maximal effective concentration (EC50) (usually the concentration that produces a half-maximal response) in data set [3] was 30 nM. Also, the concentration for 50% growth inhibition (GI50) – broadly, the concentration at which growth is held to half of that of the control – in the data set with A549 was over 10000 nM. Further, the inhibition – broadly, the change of the read-out against control, counted positive when it falls – at 1 µM on JAK2 was 31%. Besides, the inhibition in data set [4] was 73%; in [5], 71%; in the data set on Mus musculus, “Dose-dependent effect”. The clearance (usually the volume of plasma or blood freed of the substance per unit of time) in [6] came to 68.7 mL/min/kg. The half-life (in general, the time needed for the level to fall by half in the phase considered) was 2.4 h in data set [7], 4.7 h in [9] and 5.3 h in data set [12]. The Vd in data set [8] was determined as 10.3 L/kg. The AUC – broadly, concentration integrated over time – in data set [10] stood at 2.65 µM·h. Besides, the bioavailability (commonly the share of a dose that reaches the circulation, judged against a reference dose that is usually intravenous) in data set [11] turned out to be 30%. The fraction unbound (usually the share of the substance not bound to proteins or other matrix) in data set [13] amounted to 0.15.
